# TRPC6 activator = mouse TRPC6 channel activators, primary screen, cell-based, HEK293, membrane potential dye; Short transient receptor potential channel 6 (Mus musculus), Q61143; HEK293-TRPC6 membrane potential dye fluorescence; stronger effect = higher value; B-score at 10 µM; actives 0.13% (n = 310,000);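 active means B-score of the integrated fluorescence ratio above library mean plus 3 SD, and starting fluorescence ratio within library mean plus 5 SD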;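 further: higher score means more depolarization so channel activation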
# TRPC4 agonist = activators of mouse TRPC4 channel, primary screen, Fluo4 calcium, HEK293 TRPC4beta/mu-opioid cells; Fluo4 calcium fluorescence; stronger effect = higher value; AID 2237, 2010; B-score at 10 µM; actives 0.49% (n = 310,000);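 active means B-score above 5 SD of library B-scores, and initial fluorescence ratio not above library mean plus 5 SD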;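 further: positive B-score marks a calcium rise read as TRPC4 activation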
#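 Incubation: 45 min room-temperature Fluo4 loading, 110 s read / System: HEK293 cells stably co-expressing mouse TRPC4beta and mu-opioid receptor / Signal: Fluo4 fluorescence, kinetic / Control set: buffer (low) and maximal DAMGO (high) / Measure: integrated baseline-normalised fluorescence ratio, converted to per-well B score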
# TRPC4 potent = positive allosteric modulators of TRPC4, primary screen, cell-based, mouse TRPC4beta, HEK293 mu-opioid, Fluo-4 calcium; Short transient receptor potential channel 4 (Mus musculus), Q9QUQ5; DAMGO EC20, Fluo-4 Ca2+ flux; stronger effect = higher value; B-score at 10 µM; actives 0.42% (n = 310,000); AID 2227, 2009;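 active means B-score of calcium response area above 5 SD of library B-scores, with initial fluorescence ratio within 5 SD of library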;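 further: B-score of integrated fluorescence ratio over time as area under calcium response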
# Kir21 inh = inhibitors of mouse Kir2.1 inward-rectifier potassium channel. HEK293-Kir2.1, FluxOR thallium flux fluorescence; stronger effect = lower value. B-score at 10 µM. actives 0.85% (n = 310,000). AID 1672, 2009;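 active means fluorescence ratio B-score at or below minus 3 SD of library scores, with starting-brightness B-score within 2 SD, cut at about -4.2 in these data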;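 further: channel flux triggered by added potassium and thallium sulfate stimulus; B-score of peak minus minimum fluorescence over baseline after thallium stimulus; more negative B-score means stronger Kir2.1 block with less thallium influx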
# Target sequence (P35561 whole entry, looked up): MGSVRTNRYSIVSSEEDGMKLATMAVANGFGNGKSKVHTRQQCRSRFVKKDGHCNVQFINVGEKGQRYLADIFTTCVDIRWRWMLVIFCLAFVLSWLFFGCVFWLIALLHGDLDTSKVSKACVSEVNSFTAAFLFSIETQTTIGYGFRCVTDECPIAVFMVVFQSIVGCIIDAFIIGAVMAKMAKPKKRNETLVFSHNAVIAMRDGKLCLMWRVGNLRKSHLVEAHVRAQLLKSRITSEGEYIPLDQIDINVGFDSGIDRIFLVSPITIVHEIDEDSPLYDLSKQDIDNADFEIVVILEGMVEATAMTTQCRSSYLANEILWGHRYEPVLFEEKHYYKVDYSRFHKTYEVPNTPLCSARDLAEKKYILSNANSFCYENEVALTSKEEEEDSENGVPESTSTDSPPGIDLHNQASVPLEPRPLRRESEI
# TRPC6 inhibitor = mouse TRPC6 channel inhibitors, primary screen, cell-based, HEK293, membrane potential dye | ACh-evoked depolarization; stronger effect = lower value | B-score at 10 µM | actives 1.1% (n = 310,000) | AID 2553, 2010;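 active means B-score under library mean minus 3 SD, initial fluorescence not abnormally high, positive integrated signal ratio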;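 further: B-score derived from integrated fluorescence ratio over the kinetic read; more negative B-score means stronger inhibition of depolarization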
# TRPC4 block = inhibitors of mouse TRPC4 channel, primary screen, Fluo4 calcium, HEK293 TRPC4beta/mu-opioid cells | B-score at 10 µM | DAMGO-evoked Fluo4 calcium flux; stronger effect = lower value | actives 0.39% (n = 300,000) | Short transient receptor potential channel 4 (Mus musculus), Q9QUQ5;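 active means B-score over 3 SD under the library average, no early fluorescence shift, positive overall ratio signal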
#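 Assay system: HEK293 cells with stable TRPC4beta plus mu-opioid receptor expression; Probe or stimulus: DAMGO in two steps, submaximal then maximal; Dosing: single-point compound dosing; Measured by: Fluo4 calcium-dye fluorescence, kinetic read; Read-out basis: B score from integrated Fluo4 fluorescence ratio.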
# Starred values were filed as active, the others as inactive; i = inactive; . = not tested or not shown. A selection: hits, their analogues and other compounds. The true share with any hit is near 2.9%.
SMILES,TRPC6 activator,TRPC4 agonist,TRPC4 potent,Kir21 inh,TRPC6 inhibitor,TRPC4 block
COc1cc2c(cc1OC)C(C1C(=O)CC(C)CC1=O)N(C(=O)CCl)CC2 (configuration not stated),i,i,i,1.1,i,i
Cc1ccc(S(=O)(=O)N2CCN(C(=O)c3cccs3)CC2)c(C)c1,i,i,11*,0.39,i,i
O=C(O)c1cn(-c2ccccc2)nc1-c1cccnc1,i,i,i,-0.63,i,i
Cc1cc(Nc2cccc(O)c2)c2ccccc2n1,i,i,i,-2.2,i,-5*
CCn1c(N2CCN(C(=S)NCC(C)C)CC2)nc2ccccc21,i,105*,i,0.52,i,i
CC1(c2ccc(OC(F)F)cc2)NC(=O)N(CC(=O)c2ccc3c(c2)OCO3)C1=O (configuration not stated),i,62*,i,0.29,i,i
COc1cccc(NC(=O)CSc2ccc3nnc(CCNC(=O)c4ccccc4)n3n2)c1,i,i,i,-1.4,i,i
COCCN1C(=S)N[C@@H](c2cccc(F)c2)C(C(=O)OC)=C1C,i,i,i,-6.8*,i,i
c1ccc(CSc2nnnn2-c2cccc3ccccc23)nc1,i,i,i,-7.4*,i,i
COc1cc(CNC2CCCC2)cc(OC)c1OC,i,i,i,2.1,i,i
Cc1ccc(C(c2nnnn2Cc2ccccc2)N2CCN(Cc3ccccc3)CC2)cc1 (configuration not stated),i,i,i,-0.56,i,i
CCN(CCO)Cc1csc2ccc(Br)cc12,i,i,18*,-0.79,i,i
Cc1ccc(-n2nc(C(N)=O)nc2-c2ccccc2)cc1,i,i,i,-1.6,i,i
CCOC(=O)N1CCN(C(=O)/C=C/c2c(C)nn(-c3ccc(F)cc3)c2Cl)CC1,i,i,i,1.1,i,i
CSc1ccccc1NC(=O)CSCc1ccccc1Br,i,i,i,-5.3*,i,i
Cc1ccc(-n2nc3cc(C)c(N)cc3n2)cc1,i,i,i,1.2,i,i
N#CC(C#N)=C1C=CC=CN1/C(=C\c1ccccc1)C(=O)c1cccs1,i,i,i,-5*,i,i
Cc1cccc(NCc2nc(SCC(=O)Nc3ccccc3)n[nH]2)c1,i,i,i,-0.82,i,i
O=C(/C=C/c1ccccc1)NC1CC2CCCC(C1)N2Cc1ccccc1 (configuration not stated),i,i,i,0.67,i,i
CCCCNC(=O)C1CCC(CNS(=O)(=O)c2ccc(C)cc2)CC1 (configuration not stated),i,i,i,-0.89,i,i
CN1c2ccccc2C(C)(C)[C@]12C=Cc1cc(O)ccc1O2,i,i,i,-5.9*,i,i
O=C(CN1CCCCC1)N1c2ccccc2Oc2ccccc21,i,i,i,-0.75,i,-5*
CCOc1cc(N2CCOCC2)c(OCC)cc1NC(=O)Cc1ccc(OC)c(OC)c1,i,i,i,-1.9,i,i
Clc1ccc(OCCN2CCCCC2)cc1Cl,i,i,26*,-1.2,i,i
CCCn1c(N2CCN(Cc3ccc(Cl)cc3)CC2)nc2ccccc21,i,i,i,-1.7,i,i
SMILES,TRPC6 activator,TRPC4 agonist,TRPC4 potent,Kir21 inh,TRPC6 inhibitor,TRPC4 block
CCOC(=O)C1(Cc2cccc(F)c2)CCN(Cc2cn(CC)nc2C)CC1,i,78*,i,0.23,i,i
O=C(Cc1ccsc1)NCc1ccccc1F,i,i,i,-1,i,i
COc1ccc(S(=O)(=O)Nc2ccccc2SC)cc1C,i,i,i,-6.7*,i,i
CCOc1cc(CNCCO)cc(Br)c1OCc1ccccc1,i,i,i,-16*,i,i
O=C(NCc1nnc(SCC(=O)N2CCOCC2)o1)c1ccccc1F,i,i,i,1.1,i,i
CN1CCN(CCCN2c3ccccc3Sc3ccc(C(F)(F)F)cc32)CC1,i,i,i,-4.4*,i,i
COCCN=C1N[C@@H](c2ccc(Br)cc2)C(C(=O)OC)=C(C)N1Cc1ccccc1,i,i,i,-6.8*,i,i
CCn1ccnc1CN1CCc2c([nH]c3ccccc23)C1C(C)(C)C (configuration not stated),i,i,i,-7.7*,i,i
Cc1ccc(C(=O)N2CCCC(C(=O)c3cc(F)ccc3F)C2)s1 (configuration not stated),i,i,i,-5*,i,i
Cc1nn(-c2ccccc2)c(-c2ccccc2[N+](=O)[O-])c1C(=O)O,i,i,i,-0.12,i,i
Cc1nn(-c2ccccc2)c(Cl)c1C(=O)NCc1cccs1,i,i,i,-0.02,i,i
COc1ccc(C(=O)n2cnc3ccccc32)cc1[N+](=O)[O-],i,i,i,1.3,i,i
O=C(Nc1ccc(Nc2ccccc2)cc1)c1ccc(Br)o1,i,i,13*,1,i,i
Cc1cc(C)c(C)c(S(=O)(=O)Nc2ccccc2C(=O)NCCCN2CCOCC2)c1C,i,i,i,0.01,i,i
Cc1ccc(N2CCN(c3ccc(C)cc3)C2c2cccnc2)cc1,i,i,i,-1.7,i,i
Cc1nnc(Nc2ccc(C(=O)NCCO)cc2)c2ccccc12,i,i,i,-1.8,i,i
Cn1cc(C(=O)NCc2cccs2)c(=O)c2cc(S(=O)(=O)N3CCCC3)ccc21,i,i,i,0.63,i,i
CCOc1ccccc1Nc1nnc(SCc2nnc(-c3cc(OC)c(OC)c(OC)c3)o2)s1,i,i,21*,-0.1,i,i
O=C(Cc1ccccc1)c1c[nH]c(C(=O)NC2CCCC2)c1,i,i,i,0.73,i,i
O=C(CSCc1ccc(Br)cc1)NCCc1ccccc1,i,i,i,-4.8*,i,i

# Compound activity deposited in PubChem BioAssay by Johns Hopkins Ion Channel Center.
